# Measured values: ChEMBL document CHEMBL3877298, “Discovery of benzimidazole derivatives as modulators of mitochondrial function: A potential treatment for Alzheimer's disease” (Eur J Med Chem, 2017)
# Tests used:
# [1] = Drug excretion in Sprague-Dawley rat at 10 mg/kg, iv by LC-MS/MS analysis; type: ADME, organism-based; settings: in vivo, read-out: Drug excretion
# Mus musculus = experiment: Reversal of coginitive deficit in double APP/PS1 transgenic Alzheimer's disease mouse model assessed as increase in freezing response at 30 mg/kg, po daily for 1 month by contextual fear conditioning test; type: functional
# [2] = Cmax in Sprague-Dawley rat at 10 mg/kg, po by LC-MS/MS analysis; type: ADME, organism-based; set-up: dose 10 mg/kg, route oral; settings: in vivo
# How it was run: (§1)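 Male SD rats, 8 weeks old, acclimatised at least 1 week; compound dissolved at 10 mg/2 mL in N-methyl-2-pyrrolidone/Tween80/water (1:2:7) by 5 min sonication, given 10 mg/kg by oral gavage at 2 mL/kg (n = 5). Heart-puncture blood drawn at 30 min and 3 h, plasma spun and stored at -70 °C. Samples mixed with carbamazepine internal standard in acetonitrile and assayed by LC-MS/MS.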
# [3] = Ratio of drug level in brain to plasma in Sprague-Dawley rat at 10 mg/kg, po at 2 hrs post dose by LC-MS/MS analysis; type: ADME, organism-based; settings: brain and plasma, read-out: BPR
# [4] = Tmax in Sprague-Dawley rat at 10 mg/kg, po by LC-MS/MS analysis; type: ADME, organism-based; settings: in vivo; how it was run: as §1
# [5] = Cytotoxicity against mouse HT22 cells assessed as cell viability at 5 uM after 24 hrs by MTT assay relative to control; type: toxicity, HT-22; settings: read-out: Activity
# How it was run: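 MTT was added for 2 h, then solubilising solution (10% Triton X-100 in isopropanol with 0.1 M HCl) for 2 h more. Absorbance read at 560 nm; % inhibition normalised to vehicle, and viability taken from compound-only wells.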
# [6] = Oral bioavailability in Sprague-Dawley rat at 10 mg/kg by LC-MS/MS analysis; type: ADME, organism-based; settings: in vivo; how it was run: as §1
# CYP2D6 = CYP2D6 (Homo sapiens, UniProt P10635); experiment: Inhibition of recombinant human CYP2D6 expressed in baculosomes coexpressing rabbit NADPH-P450 reudctase assessed as residual activity at 10 uM preincubated for 5 mins followed by substrate and NADP+ addition measured after 20 mins by fluorescence assay relative to control; type: ADME; settings: read-out: Activity
# CYP2D6, sequence (P10635 whole entry): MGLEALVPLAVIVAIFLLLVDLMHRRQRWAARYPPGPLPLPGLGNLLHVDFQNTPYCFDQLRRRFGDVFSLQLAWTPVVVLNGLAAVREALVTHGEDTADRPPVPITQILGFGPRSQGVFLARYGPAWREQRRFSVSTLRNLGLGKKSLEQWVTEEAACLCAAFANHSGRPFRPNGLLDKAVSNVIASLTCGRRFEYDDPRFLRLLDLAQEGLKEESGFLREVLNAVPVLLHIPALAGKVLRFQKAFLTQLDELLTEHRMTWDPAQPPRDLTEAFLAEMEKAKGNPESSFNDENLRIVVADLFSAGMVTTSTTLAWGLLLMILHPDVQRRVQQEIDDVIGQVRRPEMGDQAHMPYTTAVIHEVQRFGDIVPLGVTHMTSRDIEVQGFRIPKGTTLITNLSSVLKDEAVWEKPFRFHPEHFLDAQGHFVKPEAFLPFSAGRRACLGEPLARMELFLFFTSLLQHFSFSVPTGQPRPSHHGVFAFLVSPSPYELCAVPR
# How it was run: (§2)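 Vivid CYP450 kit: recombinant human CYP isozyme in Baculosomes with rabbit NADPH-P450 reductase, plus regeneration system (3.3 mM glucose-6-phosphate, 0.3 U/mL G6PDH in 100 mM potassium phosphate, pH 8.0). Mixture preincubated with sample for 5 min at 37 °C. Vivid substrate and 0.1 mM NADP+ were then added, and remaining activity read by fluorescence after 20 min.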
# Translocator protein = Translocator protein (Rattus norvegicus, UniProt P16257); experiment: Displacement of [3H]PK11195 from TSPO in Sprague-Dawley rat cerebral cortex membranes after 60 mins by microbeta liquid scintillation counting method; set-up: species or system Membrane
# Translocator protein, sequence (P16257 whole entry, looked up): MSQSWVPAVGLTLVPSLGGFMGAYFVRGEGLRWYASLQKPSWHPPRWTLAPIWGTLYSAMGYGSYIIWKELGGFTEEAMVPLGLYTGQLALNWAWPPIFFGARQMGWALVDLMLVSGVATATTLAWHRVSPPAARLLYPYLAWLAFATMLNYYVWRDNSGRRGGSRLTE
# [7] = Ratio of drug level in brain to plasma in Sprague-Dawley rat at 10 mg/kg, iv at 2 hrs post dose by LC-MS/MS analysis; type: ADME, organism-based; settings: brain and plasma, read-out: BPR
# How it was run: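 After intravenous dosing at 10 mg/kg in male SD rats, brain and plasma were sampled at 2 h. Each was mixed with carbamazepine internal standard in acetonitrile and analysed by LC-MS/MS.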
# [8] = Drug excretion in Sprague-Dawley rat at 10 mg/kg, po by LC-MS/MS analysis; type: ADME, organism-based; settings: in vivo, read-out: Drug excretion
# CYP2C9 = CYP2C9 (Homo sapiens, UniProt P11712); experiment: Inhibition of recombinant human CYP2C9 expressed in baculosomes coexpressing rabbit NADPH-P450 reudctase assessed as residual activity at 10 uM preincubated for 5 mins followed by substrate and NADP+ addition measured after 20 mins by fluorescence assay relative to control; type: ADME; settings: read-out: Activity; how it was run: as §2
# CYP2C9, sequence (P11712 whole entry): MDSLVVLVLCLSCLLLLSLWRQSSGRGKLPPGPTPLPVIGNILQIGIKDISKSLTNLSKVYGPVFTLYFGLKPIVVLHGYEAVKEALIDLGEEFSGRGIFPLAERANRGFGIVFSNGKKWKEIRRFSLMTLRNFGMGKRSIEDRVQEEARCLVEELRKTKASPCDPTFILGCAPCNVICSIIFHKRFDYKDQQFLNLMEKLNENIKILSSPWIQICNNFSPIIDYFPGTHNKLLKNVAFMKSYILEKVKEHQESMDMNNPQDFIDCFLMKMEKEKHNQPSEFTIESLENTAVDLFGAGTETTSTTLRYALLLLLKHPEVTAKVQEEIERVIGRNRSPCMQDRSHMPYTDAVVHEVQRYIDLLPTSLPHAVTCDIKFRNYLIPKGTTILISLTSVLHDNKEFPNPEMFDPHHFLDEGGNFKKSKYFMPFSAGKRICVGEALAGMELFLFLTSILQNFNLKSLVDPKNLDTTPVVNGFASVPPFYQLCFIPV
# [9] = Total clearance in Sprague-Dawley rat at 10 mg/kg, iv by LC-MS/MS analysis; type: ADME, organism-based; settings: in vivo
# How it was run: (§3)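 Male SD rats, 8 weeks old, given 10 mg/kg intravenously (n = 4). Plasma mixed with carbamazepine internal standard in acetonitrile, vortexed, centrifuged at 10,000×g, and the supernatant analysed by LC-MS/MS. Parameters reported as mean ± SD.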
# [10] = biological target: Voltage-gated inwardly rectifying potassium channel KCNH2 (Homo sapiens, UniProt Q12809); experiment: Inhibition of human ERG expressed in CHOK1 cells by automated patch clamp method; type: cell-based, CHO-K1
# Voltage-gated inwardly rectifying potassium channel KCNH2, sequence (Q12809 whole entry): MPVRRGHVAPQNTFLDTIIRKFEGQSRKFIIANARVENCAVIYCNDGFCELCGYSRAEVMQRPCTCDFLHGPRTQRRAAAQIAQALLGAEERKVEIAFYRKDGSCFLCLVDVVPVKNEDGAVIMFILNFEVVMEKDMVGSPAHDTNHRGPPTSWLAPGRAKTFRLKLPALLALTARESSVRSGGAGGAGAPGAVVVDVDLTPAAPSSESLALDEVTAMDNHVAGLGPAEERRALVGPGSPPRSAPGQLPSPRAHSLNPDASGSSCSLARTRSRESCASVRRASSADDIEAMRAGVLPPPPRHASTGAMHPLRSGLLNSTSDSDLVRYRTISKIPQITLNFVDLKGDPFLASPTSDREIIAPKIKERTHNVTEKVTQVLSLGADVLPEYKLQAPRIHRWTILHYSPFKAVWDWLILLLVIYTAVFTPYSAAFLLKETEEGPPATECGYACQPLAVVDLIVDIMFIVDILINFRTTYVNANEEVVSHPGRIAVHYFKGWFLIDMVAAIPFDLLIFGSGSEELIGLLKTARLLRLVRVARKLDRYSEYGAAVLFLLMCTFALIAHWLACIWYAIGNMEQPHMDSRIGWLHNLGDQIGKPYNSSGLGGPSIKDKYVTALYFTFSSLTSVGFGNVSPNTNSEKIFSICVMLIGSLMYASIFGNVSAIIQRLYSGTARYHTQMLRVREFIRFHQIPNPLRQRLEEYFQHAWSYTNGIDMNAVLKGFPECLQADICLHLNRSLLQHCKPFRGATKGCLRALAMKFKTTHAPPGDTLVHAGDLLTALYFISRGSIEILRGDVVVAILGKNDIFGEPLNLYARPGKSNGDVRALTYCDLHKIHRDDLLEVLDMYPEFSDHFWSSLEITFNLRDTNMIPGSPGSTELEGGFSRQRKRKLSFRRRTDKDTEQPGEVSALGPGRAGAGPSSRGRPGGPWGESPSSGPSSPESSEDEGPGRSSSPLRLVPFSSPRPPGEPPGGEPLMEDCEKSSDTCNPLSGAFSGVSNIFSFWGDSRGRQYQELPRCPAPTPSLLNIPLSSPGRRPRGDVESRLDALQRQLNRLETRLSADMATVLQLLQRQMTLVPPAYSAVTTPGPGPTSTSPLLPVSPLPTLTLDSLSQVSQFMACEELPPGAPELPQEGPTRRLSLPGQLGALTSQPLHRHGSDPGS
# [11] = MRT in Sprague-Dawley rat at 10 mg/kg, iv by LC-MS/MS analysis; type: ADME, organism-based; settings: in vivo; how it was run: as §3
# [12] = biological target: Translocator protein (Mus musculus) (UniProt P50637); experiment: Inhibition of TSPO in mouse HT22 cells assessed as inhibition of amyloid beta (1 to 42)-induced ROS generation at 5 uM after 6 hrs by DCFDA staining based fluorescence assay relative to control; type: cell-based; settings: HT-22
# Translocator protein (Mus musculus), sequence (P50637 whole entry, looked up): as the sequence (P16257 whole entry, looked up) above, with S2P, Q3E, I67V, E77D, V110A, M113L, M149V, T168P counted along it
smiles,measurement,setting,value
Cc1ccc(C(C)C)cc1NC(=O)Cn1c(Cc2c(Cl)cccc2Cl)nc2ccccc21,dose excreted,[1],0.03%
same,Activity,Mus musculus,12%
same,Cmax,[2],70 ng/mL
same,Kp at 2 h,[3],1.02
same,Tmax,[4],33 min
same,"viability at 24 h, 5 µM",[5],88 to 109%
same,bioavailability,[6],3.7%
same,"activity at 20 min, 10 µM",CYP2D6,140%
same,IC50,Translocator protein,74.3 nM
same,Ki,Translocator protein,22.8 nM
same,Kp at 2 h,[7],2.88
same,dose excreted,[8],0.01%
same,"activity at 20 min, 10 µM",CYP2C9,54.7%
same,clearance,[9],54.5 mL/min/kg
same,IC50,[10],> 100000 nM
same,MRT,[11],67.1 min
same,inhibition,[12],85%
